In ChEMBL document CHEMBL4811303, “Synthesis and evaluation of trypanocidal activity of derivatives of naturally occurring 2,5-diphenyloxazoles” (Bioorg Med Chem, 2021) one finds selectivity ratio and IC50 data, which are given here for 17 compounds.

Data set [1] is described as follows: Selectivity index, ratio of IC50 for cytotoxicity against bovine MDBK cells to IC50 for Trypanocidal activity against Trypanosoma brucei gambiense. As to conditions: cattle.
In another data set the test system is Trypanosoma congolense. The data set can be described thus: Trypanocidal activity against Trypanosoma congolense assessed as reduction in intracellular ATP production incubated for 72 hrs by CellTiter-Glo luminescent cell viability assay. It is filed as functional, organism-based. In a few lines: (§1)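 Bloodstream trypanosomes in 96-well culture were exposed to compound in 5-fold serial dilutions from 25 µg/mL to 1.6 ng/mL for 72 h. Seeding and temperature: T. b. brucei, T. b. gambiense and T. b. rhodesiense at 5×10^3 cells/mL and 37 °C; T. evansi at 1×10^4 cells/mL and 37 °C; T. congolense at 2×10^5 cells/mL and 33 °C. Viability was read as intracellular ATP by CellTiter-Glo luminescence. Three replicates; IC50 calculated.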
For orientation: In ATP-based viability assays light output follows the ATP content of the culture.

Data set [2] concerns Trypanosoma brucei gambiense. The data set can be described thus: Trypanocidal activity against Trypanosoma brucei gambiense assessed as reduction in intracellular ATP production incubated for 72 hrs by CellTiter-Glo luminescent cell viability assay. The data set is classed as functional, organism-based. Put shortly: as §1
Data set [3] can be described thus: Selectivity index, ratio of IC50 for cytotoxicity against bovine MDBK cells to IC50 for Trypanocidal activity against Trypanosoma brucei rhodesiense.
The subject of data set [4] is Trypanosoma brucei brucei. The data set can be described thus: Trypanocidal activity against Trypanosoma brucei brucei assessed as reduction in intracellular ATP production incubated for 72 hrs by CellTiter-Glo luminescent cell viability assay. The data set is classed as functional, organism-based. Put shortly: as §1
The subject of data set [5] is Trypanosoma brucei rhodesiense. As to the kind of experiment: Trypanocidal activity against Trypanosoma brucei rhodesiense assessed as reduction in intracellular ATP production incubated for 72 hrs by CellTiter-Glo luminescent cell viability assay. It is filed as functional, organism-based. In a few lines: as §1
The next data set concerns MDBK cells (Bos taurus). The data set can be described thus: Cytotoxicity against bovine MDBK cells assessed as reduction in cell viability incubated for 72 hrs by CCK8 assay. A general note: Formazan colour is commonly taken as a measure of viable cells.
In another data set the test system is Trypanosoma evansi. The data set can be described thus: Trypanocidal activity against Trypanosoma evansi assessed as reduction in intracellular ATP production incubated for 72 hrs by CellTiter-Glo luminescent cell viability assay. The data set is classed as functional, organism-based. Put shortly: as §1
The nature of data set [6]: Selectivity index, ratio of IC50 for cytotoxicity against bovine MDBK cells to IC50 for Trypanocidal activity against Trypanosoma evansi.
Data set [7] in a line: Selectivity index, ratio of IC50 for cytotoxicity against bovine MDBK cells to IC50 for Trypanocidal activity against Trypanosoma brucei brucei. As to conditions: cattle.
Data set [8] can be described thus: Selectivity index, ratio of IC50 for cytotoxicity against bovine MDBK cells to IC50 for Trypanocidal activity against Trypanosoma congolense.

As for `COc1ccc(-c2cnc(-c3cccc(OC)c3OC)o2)cc1`, the selectivity ratio in data set [1] amounted to 0.31; in [3], 0.3; in [6], 0.35; in data set [7] it was 0.3; in data set [8], 1.3. Moreover, the IC50 (usually the point on the concentration scale where inhibition reaches its midpoint) in the data set on Trypanosoma congolense worked out at 17.3 µM; in data set [2], 74.5 µM; in data set [4], 76.4 µM; in [5], 77 µM; with MDBK cells (Bos taurus) it was 22.8 µM; in the data set on Trypanosoma evansi it was 64.5 µM.
In the case of `COc1cccc(-c2ncc(-c3ccccc3[N+](=O)[O-])o2)c1OC`, the selectivity ratio in data set [1] was over 4.8; in data set [3] it was over 5.4; in data set [6], over 6.3; in data set [7], over 6.2; in data set [8], over 36. Also, the IC50 in the data set with Trypanosoma congolense is 8.4 µM; in [2] it was 63.4 µM; in data set [4], 49.6 µM; in data set [5], 56.4 µM; in the data set with MDBK cells (Bos taurus), over 306 µM; with Trypanosoma evansi, 49 µM.
`Oc1ccc(O)c(-c2ncc(-c3ccccc3O)o2)c1`: the selectivity ratio in data set [1] amounted to 0.96; in data set [3] it was 0.92; in [6] it was 3.5; in [7] it was 3; in data set [8], 8.2. Moreover, the IC50 with Trypanosoma congolense turned out to be 9.5 µM; in data set [2], 80.9 µM; in data set [4], 25.9 µM; in data set [5], 84.2 µM; in the data set on MDBK cells (Bos taurus), 77.4 µM; in the data set with Trypanosoma evansi, 22.2 µM.
For the compound `COc1ccccc1-c1nnc(-c2cccc(OC)c2OC)s1`, the selectivity ratio in [1] is over 14; in data set [3], over 11; in data set [6] it was over 11; in [7], over 10; in data set [8], over 80. In addition, the IC50 in the data set with Trypanosoma congolense was 3.8 µM; in [2], 22.1 µM; in data set [4], 29.8 µM; in data set [5], 27.2 µM; in the data set on MDBK cells (Bos taurus), over 305 µM; in the data set on Trypanosoma evansi it was 28.1 µM.
For the compound `Oc1ccccc1-c1nnc(-c2cccc(O)c2O)s1`, the selectivity ratio in data set [1] came out at 3; in data set [3], 3.1; in data set [6] it was 6.3; in [7] it was 3.5; in data set [8] it was 16. The IC50 in the data set on Trypanosoma congolense was 0.85 µM; in data set [2], 4.6 µM; in data set [4], 3.9 µM; in [5] it was 4.4 µM; in the data set with MDBK cells (Bos taurus), 13.6 µM; in the data set with Trypanosoma evansi it was 2.1 µM.
In the case of `COc1ccc(-c2cnc(-c3cccc(OC)c3OC)o2)c(OC)c1`, the selectivity ratio is over 9.4 in [1]; over 10 in data set [3]; over 10 in [6]; over 8.3 in data set [7]; over 190 in [8]. Also, the IC50 was 1.5 µM in the data set on Trypanosoma congolense; 31.2 µM in data set [2]; 35.4 µM in [4]; 28.7 µM in data set [5]; over 293 µM in the data set with MDBK cells (Bos taurus); 28.2 µM in the data set with Trypanosoma evansi.
For `Oc1ccccc1-c1nnc(-c2cccc(O)c2O)o1`, the selectivity ratio in data set [1] amounted to 3.1; in [3], 3.1; in data set [6] it was 7.2; in data set [7] it was 3.1; in [8], 8.8. The IC50 was 0.67 µM in the data set with Trypanosoma congolense; 1.9 µM in [2]; 1.9 µM in data set [4]; 1.9 µM in data set [5]; 5.9 µM with MDBK cells (Bos taurus); 0.81 µM with Trypanosoma evansi.
Take `COc1ccccc1-c1cnc(-c2c(OC)cccc2OC)o1`: the selectivity ratio in [1] was 1.5; in data set [3] it was 2; in [6], 1.7; in data set [7], 1.9; in [8], 7.1. In addition, the IC50 is 5.3 µM with Trypanosoma congolense; 24.6 µM in [2]; 19.7 µM in [4]; 18.4 µM in data set [5]; 37.6 µM in the data set on MDBK cells (Bos taurus); 21.7 µM in the data set on Trypanosoma evansi.
`COCOc1ccccc1-c1cnc(-c2cccc(OC)c2OC)o1`: the selectivity ratio in [1] worked out at 4.2; in [3], 3.1; in data set [6], 3.2; in data set [7], 3.8; in [8], 21. The IC50 is 3.9 µM in the data set with Trypanosoma congolense; 19.6 µM in data set [2]; 21.5 µM in data set [4]; 26.2 µM in data set [5]; 82.2 µM in the data set with MDBK cells (Bos taurus); 25.8 µM in the data set with Trypanosoma evansi.
As for `COc1cccc(-c2ncc(-c3ccc4ccccc4c3)o2)c1OC`, the selectivity ratio turned out to be 0.83 in data set [1]; 0.6 in data set [3]; 0.6 in data set [6]; 0.6 in [7]; 0.93 in [8]. The IC50 in the data set on Trypanosoma congolense was determined as 45.8 µM; in data set [2] it was 51.7 µM; in data set [4], 71.5 µM; in [5] it was 71.7 µM; in the data set on MDBK cells (Bos taurus), 42.7 µM; with Trypanosoma evansi, 71.2 µM.
Turning to `COc1cccc(-c2ncc(-c3c(OC)cccc3OC)o2)c1OC`, the selectivity ratio came to 3.5 in data set [1]; 2.8 in data set [3]; 3.4 in data set [6]; 2.9 in data set [7]; 12 in data set [8]. Moreover, the half-maximal inhibitory concentration (IC50) in the data set with Trypanosoma congolense was 7.7 µM; in data set [2] it was 25.8 µM; in data set [4] it was 31.6 µM; in [5] it was 32.2 µM; in the data set on MDBK cells (Bos taurus), 91.6 µM; in the data set with Trypanosoma evansi, 26.6 µM.
With `COc1ccccc1-c1coc(-c2cccc(OC)c2OC)n1`, the selectivity ratio in data set [1] is over 8.3; in [3], over 10; in data set [6] it was over 8.5; in data set [7], over 8.4; in data set [8], over 34. Besides, the IC50 was 9.4 µM with Trypanosoma congolense; 38.7 µM in data set [2]; 38.1 µM in [4]; 31.6 µM in [5]; over 321 µM in the data set on MDBK cells (Bos taurus); 37.9 µM in the data set on Trypanosoma evansi.
Take `COc1cccc(-c2cnc(-c3cccc(OC)c3OC)o2)c1`: the selectivity ratio in data set [1] was 1.3; in data set [3], 1.3; in [6], 1.4; in data set [7], 1.3; in data set [8], 9.3. For the same compound, the IC50 is 10.3 µM in the data set on Trypanosoma congolense; 73.9 µM in [2]; 76 µM in data set [4]; 76.1 µM in [5]; 96.3 µM in the data set with MDBK cells (Bos taurus); 68.2 µM in the data set with Trypanosoma evansi.
With `COc1cccc(-c2cnc(-c3cccc(OC)c3OC)o2)c1OC`, the selectivity ratio was 1.3 in [1]; 1.3 in data set [3]; 1.4 in data set [6]; 1.3 in data set [7]; 3.4 in data set [8]. Besides, the IC50 was 26.4 µM in the data set on Trypanosoma congolense; 69.2 µM in data set [2]; 70 µM in [4]; 70.2 µM in [5]; 90.8 µM in the data set on MDBK cells (Bos taurus); 65.5 µM in the data set with Trypanosoma evansi.
`CC(=O)Oc1ccc(OC(C)=O)c(-c2cnc(-c3ccccc3)o2)c1`: the selectivity ratio was 0.23 in data set [1]; 0.15 in data set [3]; 0.51 in data set [6]; 0.58 in data set [7]; 2.4 in data set [8]. The half-inhibitory concentration (IC50) was 3.9 µM in the data set with Trypanosoma congolense; 41.9 µM in data set [2]; 16.6 µM in data set [4]; 64.4 µM in data set [5]; 9.6 µM in the data set with MDBK cells (Bos taurus); 18.9 µM with Trypanosoma evansi.
Turning to `Oc1ccc(O)c(-c2cnc(-c3cc(O)ccc3O)o2)c1`, the selectivity ratio in data set [1] worked out at 0.29; in data set [3], 0.31; in [6] it was 0.51; in data set [7] it was 0.41; in [8], 2.6. The IC50 worked out at 8.6 µM in the data set on Trypanosoma congolense; 78.3 µM in data set [2]; 54.7 µM in data set [4]; 72.1 µM in data set [5]; 22.7 µM with MDBK cells (Bos taurus); 44.4 µM in the data set with Trypanosoma evansi.
For the compound `Oc1ccccc1-c1cnc(-c2cccc(O)c2O)s1`, the selectivity ratio in data set [1] stood at 2.4; in data set [3] it was 2.6; in data set [6] it was 5; in data set [7], 2.6; in data set [8], 8.8. Moreover, the IC50 in the data set on Trypanosoma congolense was 2.3 µM; in [2], 8.2 µM; in data set [4], 7.7 µM; in [5] it was 7.8 µM; with MDBK cells (Bos taurus), 20 µM; in the data set with Trypanosoma evansi, 4 µM.
